In brackets after ≈: the same amount, converted by molar mass. Activity calls are given as the source filed them. The rule behind the calls is not given here.
Assays:
[1] = Antifungal activity against Candida albicans NCPF 3179 strain; na = not active; type: functional
[2] = tested on: Aspergillus niger; experiment: Antifungal activity against Aspergillus niger IMI17454 strain.; type: functional; conditions: Aspergillus niger; read-out: MIC
[3] = tested on: Aspergillus nidulans; experiment: Antifungal activity against Aspergillus nidulans CABI 0160037 strain; type: functional
[4] = tested on: Klebsiella aerogenes; experiment: Antibacterial activity against Klebsiella aerogenes WRL CN 345 strain.; type: functional, WRL CN 375; conditions: Klebsiella aerogenes, WRL CN 375; read-out: MIC
[5] = tested on: Enterococcus faecalis; experiment: Antibacterial activity against Streptococcus faecalis NCTC 775 strain.; type: functional
[6] = tested on: Candida albicans; experiment: Antifungal activity against Candida albicans NCPF 3179 strain.; type: functional; conditions: Candida albicans; read-out: MIC
[7] = Antibacterial activity against Proteus vulgaris NCTC 4175 strain; na = not active; type: functional
[8] = tested on: Staphylococcus aureus; experiment: Antibacterial activity against Staphylococcus aureus NCTC 6571 strain.; type: functional
[9] = tested on: Escherichia coli; experiment: Antibacterial activity against Escherichia coli NCTC 9001 strain.; type: functional, organism-based
[10] = tested on: Mycolicibacterium fortuitum; experiment: Antibacterial activity against Mycobacterium fortuitum NCTC 10394 strain.; type: functional
[11] = tested on: Enterobacter cloacae; experiment: Antibacterial activity against Enterobacter cloacae NCTC 10005 strain.; type: functional, organism-based
[12] = tested on: Staphylococcus aureus; experiment: Antibacterial activity against MRSA PHLS M1 strain; na = not active; type: functional, organism-based
[13] = tested on: Klebsiella aerogenes; experiment: Antibacterial activity against Klebsiella aerogenes WRL CN 345 strain; na = not active; type: functional, organism-based
[14] = tested on: Staphylococcus aureus; experiment: Antibacterial activity against methicillin-resistant Staphylococcus aureus (MRSA) PHLS M1 strain.; type: functional
In short: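 Read-out is the minimum inhibitory concentration, reported in µM. Amoxycillin is tested alongside as the reference antibiotic.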

[15] = tested on: Aspergillus niger; experiment: Antifungal activity against Aspergillus niger IMI17454 strain; na = not active; type: functional
[16] = tested on: Mycolicibacterium fortuitum; experiment: Antibacterial activity against Mycobacterium fortuitum NCTC 10394 strain; na = not active; type: functional, organism-based
[17] = tested on: Enterococcus faecalis; experiment: Antibacterial activity against Streptococcus faecalis NCTC 775 strain; na = not active; type: functional, organism-based
[18] = tested on: Staphylococcus aureus; experiment: Antibacterial activity against Staphylococcus aureus NCTC 6571 strain; na = not active; type: functional, organism-based
[19] = Antibacterial activity against Enterobacter cloacae NCTC 10005 strain; type: functional
[20] = tested on: Proteus vulgaris; experiment: Antibacterial activity against Proteus vulgaris NCTC 4175 strain.; type: functional
[21] = tested on: Aspergillus nidulans; experiment: Antifungal activity against Aspergillus nidulans CABI 0160037 strain; na = not active; type: functional

## CCC(C)n1ncn(-c2ccc(N3CCN(c4ccc(OC[C@H]5CO[C@](Cn6cncn6)(c6ccc(Cl)cc6Cl)O5)cc4)CC3)cc2)c1=O (some centres not stated) [ITRACONAZOLE]
[1]
  MIC: 35.4 µM (≈ 25 µg/mL)
[2]
  MIC: 17.7 µM (≈ 12.5 µg/mL)
[3]
  MIC: 35.4 µM (≈ 25 µg/mL)

## CC(C)n1cc(NC(=O)c2cc(NCc3ccccc3)cn2C)cc1C(=O)Nc1cc(C(=O)NCCCN(C)C)n(C)c1
[4]
  MIC: 147 µM (≈ 86.3 µg/mL)
[5]
  MIC: 147 µM (≈ 86.3 µg/mL)
[6]
  MIC: 147 µM (≈ 86.3 µg/mL)
[7]
  MIC: inactive
[8]
  MIC: 147 µM (≈ 86.3 µg/mL)
[9]
  MIC: inactive
[2]
  MIC: 147 µM (≈ 86.3 µg/mL)
[3]
  MIC: 73.5 µM (≈ 43.1 µg/mL)
[10]
  MIC: 73.5 µM (≈ 43.1 µg/mL)
[11]
  MIC: inactive
[12]
  MIC: inactive

## CN(C)CCCNC(=O)c1cc(NC(=O)c2cc(NC(=O)c3cc(NC=O)cn3C)cn2C2CCCC2)cn1C
[5]
  MIC: 75 µM (≈ 41.3 µg/mL)
[6]
  MIC: 75.3 µM (≈ 41.5 µg/mL)
[7]
  MIC: inactive
[13]
  MIC: inactive
[8]
  MIC: 75 µM (≈ 41.3 µg/mL)
[9]
  MIC: inactive
[14]
  MIC: 75.3 µM (not active) (≈ 41.5 µg/mL)
[15]
  MIC: inactive
[10]
  MIC: 75.3 µM (≈ 41.5 µg/mL)
[11]
  MIC: inactive

## CC(C)n1cc(NC(=O)c2cc(NC(=O)c3cc(NC=O)cn3C(C)C)cn2C)cc1C(=O)NCCCN(C)C
[6]
  MIC: 75 µM (≈ 41.5 µg/mL)
[7]
  MIC: inactive
[16]
  MIC: inactive
[13]
  MIC: inactive
[9]
  MIC: inactive
[14]
  MIC: 150 µM (≈ 82.9 µg/mL)
[15]
  MIC: inactive
[3]
  MIC: 150 µM (≈ 82.9 µg/mL)
[11]
  MIC: inactive
[17]
  MIC: inactive
[18]
  MIC: inactive

## CN(C)CCCNC(=O)c1cc(NC(=O)c2cc(NC(=O)c3cc(NC=O)cn3C)cn2CC2CC2)cn1C
[19]
  MIC: 76.9 µM (≈ 41.3 µg/mL)
[4]
  MIC: 38.4 µM (≈ 20.6 µg/mL)
[5]
  MIC: 76.9 µM (≈ 41.3 µg/mL)
[6]
  MIC: 76.9 µM (≈ 41.3 µg/mL)
[7]
  MIC: inactive
[8]
  MIC: 153 µM (≈ 82.1 µg/mL)
[9]
  MIC: inactive
[14]
  MIC: 76.9 µM (≈ 41.3 µg/mL)
[15]
  MIC: inactive
[3]
  MIC: 153 µM (≈ 82.1 µg/mL)
[10]
  MIC: 38.4 µM (≈ 20.6 µg/mL)

## CC(=O)Nc1cc(C(=O)Nc2cc(C(=O)Nc3cc(C(=O)NCCCN4CCN(C)CC4)n(C)c3)n(CCC(C)C)c2)n(C)c1
[1]
  MIC: inactive
[4]
  MIC: 136 µM (≈ 84.6 µg/mL)
[9]
  MIC: inactive
[15]
  MIC: inactive
[3]
  MIC: 136 µM (≈ 84.6 µg/mL)
[20]
  MIC: 136 µM (≈ 84.6 µg/mL)
[10]
  MIC: 136 µM (≈ 84.6 µg/mL)
[11]
  MIC: inactive
[12]
  MIC: inactive
[17]
  MIC: inactive
[18]
  MIC: inactive

## CC(=O)Nc1cc(C(=O)Nc2cc(C(=O)Nc3cc(C(=O)NCCCN4CCOCC4)n(C)c3)n(CCC(C)C)c2)n(C)c1
[1]
  MIC: inactive
[7]
  MIC: inactive
[13]
  MIC: inactive
[9]
  MIC: inactive
[15]
  MIC: inactive
[21]
  MIC: inactive
[10]
  MIC: 140 µM (≈ 85.2 µg/mL)
[11]
  MIC: inactive
[12]
  MIC: inactive
[17]
  MIC: inactive
[18]
  MIC: inactive

## CN(C)CCCNC(=O)c1cc(NC(=O)c2cc(NC(=O)c3cc(NC(=O)/C=C/c4ccccc4)cn3C)cn2C)cn1C
[19]
  MIC: 70.2 µM (≈ 42 µg/mL)
[4]
  MIC: 70.2 µM (≈ 42 µg/mL)
[5]
  MIC: 8.8 µM (≈ 5.27 µg/mL)
[6]
  MIC: 35.1 µM (≈ 21 µg/mL)
[8]
  MIC: 8.8 µM (≈ 5.27 µg/mL)
[9]
  MIC: inactive
[2]
  MIC: 140 µM (≈ 83.8 µg/mL)
[14]
  MIC: 140 µM (≈ 83.8 µg/mL)
[3]
  MIC: 70.2 µM (≈ 42 µg/mL)
[20]
  MIC: 70 µM (≈ 41.9 µg/mL)
[10]
  MIC: 140 µM (≈ 83.8 µg/mL)

## Cc1oc(CNC(=O)c2cc(NC(=O)c3cc(NC=O)cn3C)cn2C)nc1C(=O)NCCCN(C)C
[1]
  MIC: inactive
[19]
  MIC: 160 µM (not active) (≈ 82 µg/mL)
[7]
  MIC: inactive
[16]
  MIC: inactive
[13]
  MIC: inactive
[9]
  MIC: inactive
[2]
  MIC: 160 µM (not active) (≈ 82 µg/mL)
[14]
  MIC: 160 µM (not active) (≈ 82 µg/mL)
[3]
  MIC: 160 µM (not active) (≈ 82 µg/mL)
[17]
  MIC: inactive
[18]
  MIC: inactive

## Cc1sccc1C(=O)Nc1cc(C(=O)Nc2cc(C(=O)Nc3cc(C(=O)NCCCN(C)C)n(C)c3)n(C)c2)n(C)c1
[1]
  MIC: inactive
[4]
  MIC: 70.8 µM (≈ 42 µg/mL)
[5]
  MIC: 141 µM (≈ 83.6 µg/mL)
[7]
  MIC: inactive
[9]
  MIC: inactive
[2]
  MIC: 141 µM (≈ 83.6 µg/mL)
[14]
  MIC: 141 µM (≈ 83.6 µg/mL)
[3]
  MIC: 70.8 µM (≈ 42 µg/mL)
[10]
  MIC: 35.4 µM (≈ 21 µg/mL)
[11]
  MIC: inactive
[18]
  MIC: inactive

## CC(C)CCn1cc(NC(=O)c2cc(NC=O)cn2C)cc1C(=O)Nc1cc(C(=O)NCCCN(C)C)n(C)c1
[19]
  MIC: 150 µM (≈ 82.9 µg/mL)
[4]
  MIC: 37.5 µM (≈ 20.7 µg/mL)
[5]
  MIC: 57.5 µM (≈ 31.8 µg/mL)
[6]
  MIC: 150 µM (≈ 82.9 µg/mL)
[8]
  MIC: 150 µM (≈ 82.9 µg/mL)
[9]
  MIC: inactive
[14]
  MIC: 150 µM (≈ 82.9 µg/mL)
[15]
  MIC: 150 µM (≈ 82.9 µg/mL)
[21]
  MIC: inactive
[20]
  MIC: 150 µM (≈ 82.9 µg/mL)
[10]
  MIC: 37.5 µM (≈ 20.7 µg/mL)

## CC(=O)Nc1cc(C(=O)Nc2cc(C(=O)Nc3nc(C(=O)NCCCN(C)C)c(C(C)C)s3)n(C)c2)n(C)c1
[1]
  MIC: inactive
[5]
  MIC: 74.5 µM (≈ 41.5 µg/mL)
[7]
  MIC: inactive
[16]
  MIC: inactive
[13]
  MIC: inactive
[9]
  MIC: inactive
[2]
  MIC: 74.5 µM (≈ 41.5 µg/mL)
[11]
  MIC: inactive
[12]
  MIC: inactive
[18]
  MIC: inactive
